Measured values pooled from the literature.
Protocols differ between the studies behind these lines.

`Cl.O[C@]12C=C(c3nccc4c3[nH]c3ccccc34)[C@@H]3CCN(CCCC/C=C\CC1)C[C@@]31C[C@@H]3/C=C\CCCCN3[C@H]12` gave an IC50 of 0.38 µg/mL (KB; cell growth or viability, neutral red; 48 h).
`CCCCOC(=O)[C@H]1O[C@@H](O[C@H]2CC[C@]3(C)[C@H]4CC=C5[C@@H]6CC(C)(C)CC[C@]6(C(=O)O[C@@H]6O[C@H](CO)[C@@H](O)[C@H](O)[C@H]6O)CC[C@@]5(C)[C@]4(C)CC[C@H]3C2(C)C)[C@H](O[C@@H]2OC[C@@H](O)[C@H](O)[C@H]2O)[C@@H](O)[C@@H]1O` gave an IC50 of > 30 µM (human Neutrophil; elastase release, inhibitor).
The IC50 of `COc1ccc2[nH]cc(CCNc3nccc(Nc4cccc5c4ccn5C)n3)c2c1` is reported as 0.008 µM (U-937; cell growth or viability, fluorescence; 72 h).
The IC50 of `N.N.[Cl][Pt][Cl]` is reported as 1.12 µM (Hs 683; cell growth or viability, MTT).
For `COC(=O)[C@H]1O[C@@H](O[C@H]2CC[C@]3(C)[C@H]4CC=C5[C@@H]6CC(C)(C)CC[C@]6(C(=O)O[C@@H]6O[C@H](CO)[C@@H](O)[C@H](O)[C@H]6O)CC[C@@]5(C)[C@]4(C)CC[C@H]3C2(C)C)[C@H](O)[C@@H](O)[C@@H]1O[C@@H]1O[C@@H](CO)[C@H](O)[C@H]1O`, the IC50 was > 30 µM (human Neutrophil; elastase release, inhibitor).
With `O=C(O)c1cnn(-c2ccccc2)c1OCCCc1c[nH]c2ccccc12` the inhibition was < 50% (HFF; cell growth or viability; 200 µM, 96 h).
`CC1=CC(=O)c2c(O)cccc2C1=O` has an IC50 of 3.03 µM (NCI-H226; cell growth or viability, SRB).
`COc1cc2[nH]c(C)c(-c3ccc(N(C)C)cc3)c(=O)c2cc1Cl` has an EC50 of > 29.2 µM (J774; cell growth or viability).
For `Cc1c2ccncc2c(C)c2c1[nH]c1ccccc12`, the IC50 was 0.22 µg/mL (KB; cell growth or viability, MTT; 72 h).
The IC50 of `COc1cccc2c1C(=O)c1c(O)c3c(c(O)c1C2=O)C[C@@](O)(C(=O)CO)C[C@@H]3O[C@H]1C[C@H](N)[C@H](O)[C@H](C)O1` is reported as 1.4 µg/mL (KB; cell growth or viability; 48 h).
